Arrestin-AP2 inh = blocks beta-arrestin peptide binding to AP2 adaptin; inhibition, % at 10 µM; 340,000 compounds, 0.31% hits; FITC-arrestin peptide / GST-AP2 beads, flow cytometry; AP2 beta2 appendage carries R879A mutation;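 active = inhibition above a set limit, near 3 SD of compounds lacking own fluorescence, cut at about 54% in these data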;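 note: plate controls were DMSO wells for no effect and 5 µM unlabelled arrestin peptide for full effect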
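System: GST-AP2 R879A glutathione beads. Medium: PBS with 0.05% Tween 20 and 0.1% BSA. Also added: FITC-arrestin peptide, 50 nM. Incubation: 12 min plus 1 h, RT. Measured by: high-throughput flow cytometry of beads, ex 488, em 535 nm. Evaluation: percent drop in bead-associated FITC signal.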
Beta2AR agonist = activates human beta-2 adrenergic receptor causing internalization; P07550; Am2.2-beta2AR cells, FAP receptor internalization, flow cytometry; response, % (concentration not given with the values); 340,000 compounds, 0.43% hits;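 active = response above a set limit, near 3 SD of response in nonfluorescent compounds, cut at about 42% in these data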
MBD2 inh = MBD2-methylated oligo binding inhibition; inhibition, % at 4.4 µM; 370,000 compounds, 0.31% hits; Q9UBB5; TR-FRET, MBD2 binding to methylated oligonucleotide; in the data active = inhibition above about 13%
UHRF1 binding = UHRF1 methyl-DNA binding inhibition; UHRF1 binding to methylated oligo, TR-FRET; Q96T88; 370,000 compounds, 0.75% hits; inhibition, % at 4.4 µM; in the data active = inhibition above about 21%;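 note: UHRF1 SRA domain binding a hemimethylated CpG hairpin DNA probe; 0% = median of test compound wells and 100% = reference inhibitor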
Target sequence (Q96T88 whole entry, looked up, the tested form may be a part): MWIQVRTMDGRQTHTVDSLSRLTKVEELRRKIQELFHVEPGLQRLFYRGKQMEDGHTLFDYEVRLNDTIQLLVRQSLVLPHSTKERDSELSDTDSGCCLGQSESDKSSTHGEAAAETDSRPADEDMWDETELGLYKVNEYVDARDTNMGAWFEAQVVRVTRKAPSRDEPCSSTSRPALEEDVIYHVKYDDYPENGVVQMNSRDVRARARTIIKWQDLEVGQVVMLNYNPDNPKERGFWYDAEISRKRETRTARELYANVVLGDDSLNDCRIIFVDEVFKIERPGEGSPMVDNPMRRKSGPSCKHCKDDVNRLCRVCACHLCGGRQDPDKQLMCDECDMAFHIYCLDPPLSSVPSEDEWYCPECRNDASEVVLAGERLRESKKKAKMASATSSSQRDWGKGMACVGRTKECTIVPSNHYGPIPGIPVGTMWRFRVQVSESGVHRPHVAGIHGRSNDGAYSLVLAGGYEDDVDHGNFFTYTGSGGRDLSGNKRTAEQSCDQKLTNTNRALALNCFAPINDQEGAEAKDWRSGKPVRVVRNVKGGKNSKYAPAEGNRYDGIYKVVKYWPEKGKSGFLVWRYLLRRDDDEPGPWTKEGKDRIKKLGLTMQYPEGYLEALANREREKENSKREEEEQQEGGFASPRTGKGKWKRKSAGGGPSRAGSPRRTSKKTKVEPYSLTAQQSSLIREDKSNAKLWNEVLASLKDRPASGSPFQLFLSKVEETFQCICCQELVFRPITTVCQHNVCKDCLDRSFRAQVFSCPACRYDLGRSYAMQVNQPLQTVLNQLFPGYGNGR
Rin1-Abl PPI inh = inhibitors of human Rin1-Abl protein interaction. TR-FRET Rin1/Abl binding, biochemical. inhibition, % at 7.35 µM. 360,000 compounds, 0.4% hits. AID 588664; in the data active = inhibition above about 5%, passing the limit was not always enough
ABHD5 PLIN5 PPI = ABHD5-PLIN5 protein interaction inhibition; 360,000 compounds, 0.78% hits; Q00G26+Q8WTS1; inhibition, % at 4 µM; Split G. princeps luciferase complementation, luminescence, 4 h;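 active = inhibition above the mean inhibition across every tested compound plus 3 SD, cut at about 22% in these data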;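 note: 0% = DMSO only wells and the 100% control is not disclosed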
Active calls of the source: *. An excerpt weighted towards active compounds, which were near 2.5% of everything screened.

O=C(Cc1ccsc1)NCC(c1ccco1)N1CCCCC1 (centres undefined) was read as Arrestin-AP2 inh 0.9, Beta2AR agonist -6.2, MBD2 inh -5.6, UHRF1 binding 25.1*, Rin1-Abl PPI inh -1.4 and ABHD5 PLIN5 PPI -2.6.
`N/C(=N\OC(=O)c1cc([N+](=O)[O-])ccc1Cl)c1ccccn1` gave Arrestin-AP2 inh 7.1, Beta2AR agonist -6.7, MBD2 inh -6.2, UHRF1 binding 45.6*, Rin1-Abl PPI inh 0.1 and ABHD5 PLIN5 PPI 0.2.
`COc1ccc(C2=NNC(=O)CC2)cc1` gave Arrestin-AP2 inh 7.2, Beta2AR agonist -0.4, MBD2 inh 0.4, UHRF1 binding 22.8*, Rin1-Abl PPI inh 1.2 and ABHD5 PLIN5 PPI 4.1.
Screening COc1ccc(-c2cc3ccc(OC(C)C(=O)O)cc3oc2=O)cc1 (centres undefined) returned Arrestin-AP2 inh 4.5, Beta2AR agonist 3.5, MBD2 inh -1.9, UHRF1 binding 1.3, Rin1-Abl PPI inh 0.0 and ABHD5 PLIN5 PPI 22.4*.
For COc1cc(S(=O)(=O)N(Cc2cccnc2)Cc2cccc(OC)c2OC)ccc1-n1cnnn1 the results were Arrestin-AP2 inh 5.4, Beta2AR agonist -1.1, MBD2 inh 4.5, UHRF1 binding 22.7*, Rin1-Abl PPI inh -0.1 and ABHD5 PLIN5 PPI 0.3.
`Cc1nn(-c2ccccc2)c(C)c1C(=O)Oc1ccccc1` gave Arrestin-AP2 inh 4.9, Beta2AR agonist -1.5, MBD2 inh 1.3, UHRF1 binding 32.3*, Rin1-Abl PPI inh -0.8 and ABHD5 PLIN5 PPI -4.1.
`CC(C)(C)c1ccc(S(=O)(=O)NNC(=O)C2CCN(Cc3cccc(F)c3)CC2)cc1` gave Arrestin-AP2 inh -14.1, Beta2AR agonist 1.6, MBD2 inh -2.7, UHRF1 binding 23.6*, Rin1-Abl PPI inh 3.4 and ABHD5 PLIN5 PPI 3.3.
Screening c1coc(CSSCc2ccco2)c1 returned Arrestin-AP2 inh 3.1, Beta2AR agonist -1.2, MBD2 inh 31.6*, UHRF1 binding 82.7*, Rin1-Abl PPI inh 2.8 and ABHD5 PLIN5 PPI -5.4.
COC(=O)[C@@]1(Sc2ccc(C)cc2)CC(=O)N[C@@H]1c1ccc(C(F)(F)F)cc1 was read as MBD2 inh 8.1, UHRF1 binding 22.6* and ABHD5 PLIN5 PPI 0.1.
Cc1cc(C)cc(CC2CC(=O)N(c3cc(C)ccc3C)C2=O)c1 (centres undefined) was read as Arrestin-AP2 inh -12.4, Beta2AR agonist 12.8, MBD2 inh -2.0, UHRF1 binding -0.6, Rin1-Abl PPI inh -0.9 and ABHD5 PLIN5 PPI 7.6.
CC(C)CNC(=O)CC1Oc2ccccc2NC1=O (centres undefined) was read as MBD2 inh 1.4 and UHRF1 binding 0.6.
For COc1ccc(C(=O)N2CCC(Oc3cccnc3)CC2)c(OC)c1 the results were MBD2 inh 0.8 and UHRF1 binding -0.9.
For CNCC(O)COc1ccccc1 (centres undefined) the results were Arrestin-AP2 inh -3.5, Beta2AR agonist 2.4, MBD2 inh 3.1, UHRF1 binding 5.2, Rin1-Abl PPI inh 2.9 and ABHD5 PLIN5 PPI 1.2.
For CC(C)(C)c1nn(-c2ccccc2)c2[nH]c(=O)c(C=O)cc12 the results were Arrestin-AP2 inh -8.3, Beta2AR agonist 55.4*, MBD2 inh -0.5, UHRF1 binding -2.6, Rin1-Abl PPI inh 1.1 and ABHD5 PLIN5 PPI 5.3.
`COc1ccccc1NS(=O)(=O)c1cccc(C(=O)N2CCCC2)c1` gave Arrestin-AP2 inh -3.5, Beta2AR agonist 4.0, MBD2 inh 1.4, UHRF1 binding 43.4*, Rin1-Abl PPI inh 0.1 and ABHD5 PLIN5 PPI -4.3.
`O=C(Nc1cc(Cl)ccc1Oc1ccccc1)c1ccccc1F` gave Arrestin-AP2 inh -11.3, Beta2AR agonist 26.0, MBD2 inh 1.6, UHRF1 binding 0.9, Rin1-Abl PPI inh -2.0 and ABHD5 PLIN5 PPI -2.1.
For COc1ccc(C(=O)C(CCCCC(CN(C)C)C(=O)c2ccc(OC)cc2)CN(C)C)cc1 (centres undefined) the results were Arrestin-AP2 inh 4.2, Beta2AR agonist -4.3, MBD2 inh -6.1, UHRF1 binding 1.6, Rin1-Abl PPI inh 0.6 and ABHD5 PLIN5 PPI 3.4.
`O=C1CSC(=S)N1Cc1ccccc1` gave MBD2 inh -6.7, UHRF1 binding 2.1, Rin1-Abl PPI inh -3.6 and ABHD5 PLIN5 PPI -16.3.
COc1ccc(S(=O)(=O)N2CCSC2c2ccccc2)cc1 (centres undefined) was read as Arrestin-AP2 inh 4.0, Beta2AR agonist -7.6, MBD2 inh 2.4, UHRF1 binding 69.1*, Rin1-Abl PPI inh -2.4 and ABHD5 PLIN5 PPI -5.7.
Cc1ccc(C)c(NC(=O)c2ccc(CS(=O)(=O)Cc3ccccc3C)o2)c1 was read as MBD2 inh 1.6 and UHRF1 binding -1.1.
For Nc1nc(-c2ccccc2)c(N=Nc2cccc3ccccc23)s1 the results were Arrestin-AP2 inh 8.4, Beta2AR agonist 24.1, MBD2 inh -7.3, UHRF1 binding -4.1, Rin1-Abl PPI inh 1.0 and ABHD5 PLIN5 PPI 22.8*.
Screening COc1cc(C2C(C#N)=C(N)OC3=C2C(=O)CC(C)(C)C3)cc2c1OCO2 (centres undefined) returned Arrestin-AP2 inh 3.7, Beta2AR agonist -1.1, MBD2 inh 1.3, UHRF1 binding 29.7*, Rin1-Abl PPI inh -3.4 and ABHD5 PLIN5 PPI 1.7.
Screening Cc1cc(C)c2nc(Cl)c(CN(Cc3ccco3)C(=O)Nc3ccccc3C)cc2c1 returned Arrestin-AP2 inh -3.4, Beta2AR agonist 42.5*, MBD2 inh -0.8, UHRF1 binding -1.3, Rin1-Abl PPI inh -3.2 and ABHD5 PLIN5 PPI 3.7.
Screening CC1CC(C)CN(C(=O)c2ccc(CSc3nc4ccncc4[nH]3)cc2)C1 (centres undefined) returned Arrestin-AP2 inh -4.9, Beta2AR agonist -4.3, MBD2 inh -8.8, UHRF1 binding 34.1*, Rin1-Abl PPI inh 1.7 and ABHD5 PLIN5 PPI 4.9.
Screening COC(=O)C1CN(Cc2cn(CCOC(C)=O)nn2)CCS(=O)(=O)N1Cc1ccccc1 (centres undefined) returned MBD2 inh 1.9 and UHRF1 binding 12.7.
O=C(/C=C/c1cccc(Cl)c1)OCc1cn2cc(Cl)ccc2n1 was read as Arrestin-AP2 inh -0.3, Beta2AR agonist -4.5, MBD2 inh -4.4, UHRF1 binding -3.2, Rin1-Abl PPI inh -1.4 and ABHD5 PLIN5 PPI 2.1.
